SENP1 inh: inhibitors of human SENP1 SUMO protease catalytic domain | Q9P0U3 | recombinant SENP1 catalytic domain, CyPet-SUMO1-YPet FRET cleavage | inhibition, % at 10 µM | 360,000 tested, 0.21% active;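 active = inhibition at least 30% at 10 µM, raw YFP signal under a set limit, fluorescence ratio 0.5 to 1.5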
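system = hSENP1 catalytic domain, recombinant | reagent = SFCypet-SUMO1-SFYpet substrate at 25 nM | doses = one dose per compound, 10 µM, 0.5% DMSO | incubation = enzyme reaction for 50 min at room temperature, dark | measured by = FRET, CFP and YFP emission | controls = no-enzyme low, enzyme-DMSO high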
SENP6 block: inhibitors of human SENP6 protease | 330,000 tested, 1.8% active | inhibition, % at 10 µM | Recombinant SENP6 catalytic domain, aminoluciferin luminescence | AID 2599 | Q9GZR1;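 active = inhibition above about 50% at the single tested dose, limit read from the data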
Target sequence (Q9GZR1 628-1112 limits assumed): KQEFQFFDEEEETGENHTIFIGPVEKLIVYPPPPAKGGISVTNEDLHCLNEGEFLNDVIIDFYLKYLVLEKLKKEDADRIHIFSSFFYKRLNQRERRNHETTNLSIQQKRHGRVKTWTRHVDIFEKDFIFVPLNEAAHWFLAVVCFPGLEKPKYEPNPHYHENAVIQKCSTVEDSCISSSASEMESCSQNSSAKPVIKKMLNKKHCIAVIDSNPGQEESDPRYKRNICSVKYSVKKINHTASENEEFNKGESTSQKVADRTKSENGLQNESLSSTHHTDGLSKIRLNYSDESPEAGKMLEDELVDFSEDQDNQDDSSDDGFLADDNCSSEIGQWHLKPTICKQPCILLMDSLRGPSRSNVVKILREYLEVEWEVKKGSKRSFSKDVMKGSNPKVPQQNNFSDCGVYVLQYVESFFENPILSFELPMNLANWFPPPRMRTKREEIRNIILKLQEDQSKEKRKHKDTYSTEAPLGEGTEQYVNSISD
SENP7 block: SENP7 protease inhibition; recombinant SENP7, Z-RLRGG-aminoluciferin luminescence, 40 min; inhibition, % at 5 µM; Q9BQF6; 330,000 tested, 1.5% active;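 active = inhibition above about 50% at the single test dose, limit read from the data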
SENP8 block-1: blocks the human protease SENP8; purified SENP8, Z-RLRGG-aminoluciferin cleavage, luminescence; 330,000 tested, 1.2% active; inhibition, % at 10 µM; in the data active = inhibition above about 50%
SENP8 block-2: blocks human SENP8 cleavage of Nedd8 substrate | 360,000 tested, 0.64% active | inhibition, % at 20 µM | Q96LD8 | recombinant SENP8, Nedd8 substrate fluorescence; in the data active = inhibition mostly above about 40%, no sharp cut-off; inactive = mostly below about 27%
SENP8 conf: human SENP8 inhibition, confirmed | 6,200 tested, 40% active | shares compounds with SENP7 block | Recombinant SENP8, Z-RLRGG-aminoluciferin luminescence, 60 min | inhibition, % at 12.5 µM;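 active = mean inhibition across replicates above about 50%, limit read from the data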
SENP6 conf: human SENP6 inhibition, confirmed | inhibition, % at 12.5 µM | recombinant SENP6, Z-RLRGG-aminoluciferin luminescence | shares compounds with SENP7 block | 6,200 tested, 58% active
SENP7 conf: human SENP7 inhibition, confirmed; recombinant SENP7, Z-RLRGG-aminoluciferin luminescence, 40 min; shares compounds with SENP7 block; 6,200 tested, 69% active; AID 488917; inhibition, % at 12.5 µM
Casp3 select: caspase-3 inhibition (SENP selectivity assay); shares compounds with SENP7 block; purified caspase-3, Z-DEVD-aminoluciferin luminescence, 60 min; inhibition, % at 12.5 µM; 6,200 tested, 60% active;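 active = mean inhibition above about 50%, limit read from the data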
Luc interf: interferes with luciferase luminescence in SENP counter-screen; 6,200 tested, 39% active; shares compounds with SENP7 block; Pre-incubated SENP8/Z-RLRGG-aminoluciferin, luciferase luminescence interference; inhibition, % at 12.5 µM;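 active = mean inhibition above about 50% when retested at one dose, limit read from the data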
Each line names hits and unclear results; the compound was inactive in the other large screens (follow-up assays come after a bar, where shown). This is a sample that favours compounds with a hit; in the whole collection about 2.5% have one here.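 Rule for the calls, unless noted: active = mean inhibition above about 50% in the one-dose retest (limit read from the data); inactive = the rest.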

CCOc1ccc(NC(=O)CN2C(=O)CSC2=O)cc1	none
O=C(Nc1nc2ccccc2[nH]1)c1ccccc1O	SENP6 block 88, SENP7 block 92, SENP8 block-1 82 | SENP8 conf inactive | SENP6 conf 80 | SENP7 conf 64 | Casp3 select 92 | Luc interf inactive
Cc1ccc2c(c1)N(CC(=O)NCCC1=CCCCC1)C(=O)c1cccnc1O2	none
Cc1oc(C(C)(C)C)c(CN2CCOCC2)c1C(=O)O	none
CCOC(=O)C(/C(N)=N/C(=O)Nc1ccccc1)=C(\C)O	SENP6 block 64.0 | SENP8 conf inactive | SENP6 conf 56.9 | SENP7 conf 88.1 | Casp3 select 80.5 | Luc interf inactive
Cc1ccc(C)c(S(=O)(=O)NC(C)CCc2ccccc2)c1 (centres undefined)	none
S=C(Nc1ccccn1)c1ccccn1	SENP7 block 83.8, SENP8 block-1 67.9 | SENP8 conf 53.4 | SENP6 conf 76.3 | SENP7 conf 93.5 | Casp3 select 85.6 | Luc interf inactive
Cc1cccc(C)c1NC(=O)CN(C)C(=O)C(c1ccccc1)c1ccccc1	SENP7 block 91.0 | SENP8 conf inactive | SENP6 conf inactive | SENP7 conf inactive | Casp3 select inactive | Luc interf inactive
O=C(COc1cccc(F)c1)Nc1nc(-c2cccnc2)cs1	none
CCC(=O)N1CCc2cc(Br)c(S(=O)(=O)CCC(=O)NCCc3ccccc3)cc21	none (no result: SENP6 block, SENP7 block, SENP8 block-1)
O=C(O)c1ccc(CCCc2ccccc2)cc1	none (no result: SENP6 block, SENP7 block, SENP8 block-1)
c1ccc(-c2nc3ccccc3[nH]2)cc1	SENP6 block 75.6, SENP7 block 76.2, SENP8 block-1 70.6 | SENP8 conf 72.9 | SENP6 conf 66.3 | SENP7 conf 90.5 | Casp3 select 83.7 | Luc interf 69.0
COc1ccc(OC)c(S(=O)(=O)Nc2cccc3ccccc23)c1	none
CCCCNC(=S)NNC(=O)c1csc(CC)c1	none
COc1ccc([C@H]2CC(=O)C=C(c3ccc(O)cc3)C2)cc1OC	none
O=C(Nc1ccccc1C(=O)N1CCOCC1)c1ccc(Br)cc1	none
Nc1[nH]n(-c2ccccc2)c(=O)c1N=Nc1ccc2c(c1)OCCO2	SENP6 block 73, SENP7 block 93, SENP8 block-1 84 | SENP8 conf inactive | SENP6 conf 94 | SENP7 conf 99 | Casp3 select 83 | Luc interf inactive
Cc1ccc(-c2csc(N3C(=N)SCC3=O)n2)cc1	SENP7 block 71.3, SENP8 block-1 51.4 (no result: SENP1 inh, SENP8 block-2) | SENP8 conf inactive | SENP6 conf inactive | SENP7 conf inactive | Casp3 select inactive | Luc interf inactive
Cc1ccc(F)c(NC(=S)Nc2cccc3ccccc23)c1	SENP6 block 87.7, SENP8 block-1 83.5 | SENP8 conf inactive | SENP6 conf inactive | SENP7 conf inactive | Casp3 select inactive | Luc interf inactive
Cc1cc(C)cc(-n2ncc3c2CCCC3NC(=O)CN2CCCCC2=O)c1 (centres undefined)	none
Oc1ccc(N=Nc2ccccc2)cc1	SENP6 block 82.4, SENP7 block 67.9, SENP8 block-1 73.6 | SENP8 conf 80.7 | SENP6 conf 79.5 | SENP7 conf 91.2 | Casp3 select 56.6 | Luc interf 82.6
COC(=O)c1ccc(/C(O)=C(\C#N)c2nc3ccccc3s2)cc1	SENP6 block 90.9, SENP8 block-1 87.6 | SENP8 conf inactive | SENP6 conf inactive | SENP7 conf inactive | Casp3 select inactive | Luc interf inactive
Cc1nc(C)c(C(=O)OCC(=O)Nc2ccccc2)s1	none
CCOC(=O)N/N=C(\C)c1ccc(OC(F)F)cc1OC(F)F	none
COc1ccc(/C=C2\CCC(C3CCCC3)C2=O)c(OC)c1 (centres undefined)	none
Cc1c(Cl)cnc(NC(=O)COC(=O)c2cccs2)c1Cl	none
COc1ccc(Cn2c(O)c(C=Nc3ccc(OC)cc3)c3ccccc3c2=O)cc1	SENP6 block 58 | SENP8 conf inactive | SENP6 conf inactive | SENP7 conf inactive | Casp3 select inactive | Luc interf inactive
COc1ccc(NC(C)C(=O)Nc2cccc(S(=O)(=O)N3CCOCC3)c2)cc1OC (centres undefined)	none
Cc1nc(-c2noc(-c3ccccc3Cl)n2)c(C(F)(F)F)o1	SENP6 block 78.2, SENP7 block 64.8, SENP8 block-1 70.2 | SENP8 conf inactive | SENP6 conf 56.6 | SENP7 conf 78.4 | Casp3 select 69.8 | Luc interf inactive
C=CCc1cccc(/C=N/NC(=O)CNc2ccccc2OC)c1O	none
CN(C)c1ccc(Cc2cc3c(O)ccc(O)c3cc(Cc3ccc(N(C)C)cc3)c2=O)cc1	SENP8 block-2 52 (no result: SENP6 block, SENP7 block, SENP8 block-1)
COc1cc(-c2nc(-c3ccc(Br)o3)no2)cc(OC)c1OC	none
CCCCN(C=O)c1c(CC)nc2ccc(C(=O)NCCCN3CCCC3=O)cn12	none (no result: SENP6 block, SENP7 block, SENP8 block-1)
CCSc1nc2ccccc2[nH]1	none
Cn1cccc1/C=C1\SC(=S)N(NC(=O)c2ccccc2)C1=O	none (no result: SENP6 block, SENP7 block, SENP8 block-1)
CCc1ccc(C(=O)Nc2nc(C)cs2)s1	SENP6 block 76, SENP7 block 82, SENP8 block-1 63 | SENP8 conf 77 | SENP6 conf 73 | SENP7 conf 93 | Casp3 select 78 | Luc interf 77
O=C(O)c1cccc(C(=O)Cc2ccccc2)c1	SENP6 block 74.6, SENP8 block-1 55.5 | SENP8 conf 62.6 | SENP6 conf 60.1 | SENP7 conf 87.7 | Casp3 select 91.5 | Luc interf 73.8
CCn1cnc2sc(-c3ccccc3)cc2c1=O	SENP6 block 58 | SENP8 conf inactive | SENP6 conf inactive | SENP7 conf 65 | Casp3 select inactive | Luc interf inactive
c1ccc(-n2nnc3c(N4CCOCC4)ncnc32)cc1	SENP6 block 81.4, SENP7 block 74.6, SENP8 block-1 50.4 | SENP8 conf inactive | SENP6 conf inactive | SENP7 conf inactive | Casp3 select inactive | Luc interf inactive
O=c1nc(Nc2ccccc2)oc2ccccc12	none
Cc1occc1C(=O)N1CCCC(N2CCN(c3ccccc3F)CC2)C1 (centres undefined)	none
CCOC(=O)c1c(C)[nH]c(C)c1S(=O)(=O)NCCc1ccco1	none
Cc1ccc(-c2nc(C)c(C(=O)O)s2)cc1	SENP6 block 95, SENP7 block 98, SENP8 block-1 93 | SENP8 conf 99 | SENP6 conf 100 | SENP7 conf 103 | Casp3 select 92 | Luc interf 98
CCSc1nc(O)cc(=O)[nH]1	none
